Experimental data as given in ChEMBL document CHEMBL1134905, “Thiourea-based gemfibrozil analogues as HDL-elevating agents” (2002).

Legend:
Type in all cases: functional
[1] = tested on: Rattus norvegicus; assay: In vivo biological activity against HDL relative to gemfibrozil in male Sprague-Dawley rats
Summary of the method: (§1)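 Compounds given in the diet to groups of six rats for 8 days, after a 7-day lead-in; dose expressed as mg/kg/day. At termination, rats anesthetized with CO2 and bled from the carotid artery, and serum separated. Values are % change or ratio versus gemfibrozil (set = 1), each relative to an untreated control group; significance P < 0.05.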

[2] = tested on: Rattus norvegicus; assay: Percentage change in total cholesterol was determined in vivo in male Sprague-Dawley rats; summary of the method: as §1
[3] = tested on: Rattus norvegicus; assay: Dose administered for testing biological activity in vivo in male Sprague-Dawley rats; summary of the method: as §1
[4] = tested on: Rattus norvegicus; assay: In vivo biological activity against Apo A-I relative to gemfibrozil in male Sprague-Dawley rats; summary of the method: as §1
[5] = tested on: Rattus norvegicus; assay: Percentage change in total triglycerides was determined in vivo in male Sprague-Dawley rats; summary of the method: as §1

| SMILES | Activity [1] | Change [2] [%] | Dose [3] [mg/kg/day] | Activity [4] | Change [5] [%] |
| --- | --- | --- | --- | --- | --- |
| Cc1ccc(Cl)cc1/N=C(\S)NCC(C)(C)C(N)=O | 0.57 | -3 | 41 | 1.15 | -49 |
| Cc1ccc(Cl)cc1/N=C(\S)NCCO | 0.61 | 40 | 52 | 1.06 | -56 |
| Cc1ccc(Cl)cc1NC(=O)NCC(C)(C)C(=O)O | 0.36 | 74 | 73 | 0.32 | -21 |
| Cc1ccc(C)c(N/C(S)=N/CC(C)(C)C(=O)O)c1 | 0.54 | 73 | 78 | 0.93 | 69 |
| COc1ccc(Cl)cc1/N=C(\S)NCC(C)(C)C(=O)O | 0.62 | 9 | 77 | 0.27 | -28 |
| Cc1ccc(Cl)cc1/N=C(\S)N1CCCC(C)(C(=O)O)C1 (stereo not given) | 0.33 | 14 | 81 | -0.16 | 15 |
| Cc1ccc(Cl)cc1/N=C(\S)NCC1(C(=O)O)CCC1 | 1.19 | 36 | 76 | 0.49 | -39 |
| COC(=O)C(C)(C)C/N=C(\S)Nc1cc(Cl)ccc1C | 0.93 | -12 | 74 | 1.81 | -12 |
| Cc1ccc(Cl)cc1/N=C(\S)NCC1(C(=O)O)CCCC1 | 1.09 | 41 | 67 | 0.55 | -61 |
| Cc1ccc(Cl)cc1/N=C(\S)NCC1(C(=O)O)CCCCC1 | 0.73 | 21 | 88 | 0.32 | -54 |
| Cc1ccc(C)c(OCCCC(C)(C)C(=O)O)c1 [GEMFIBROZIL] | 1 | -23 | 46 | 1 | -43 |
